Article PMC6301001 (Cancer chemotherapy and pharmacology, 2015)
Several values for one entry are separate records, joined by “and”; a condition that tells them apart may be missing. Identical values can stand only once. Entries after “also recorded” stand apart in the source; their conditions may differ. Like-named read-outs stand apart in the source and are kept apart here.

What was measured:
[1] = system: mouse model of DIPG in which the PI3Kinase/Akt pathway is activated; conditions: genetically engineered mouse model of DIPG; cited from earlier work
[2] = system: human tumor cell lines; conditions: wide variety of human tumor cell lines; reported range; cited from earlier work
[3] = assay type: in vivo, rhesus monkeys (Macaca mulatta); conditions: single oral dose 7 mg/kg; for Cl: plasma clearance
Method in brief: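 Single 7 mg/kg oral dose by nasogastric tube under ketamine sedation to three adult male rhesus monkeys (10.5–14.7 kg) fitted with central venous ports. Blood sampled at 0–10, 24 and 48 h, then on days 0–64; plasma held at –80 °C. Total drug by HPLC/MS/MS after acetonitrile precipitation with miltefosine internal standard; standards 0.001–10 µg/ml; LLOQ 1 ng/ml. Non-compartmental: observed Cmax/Tmax, trapezoidal AUC0–inf, t1/2 = 0.693/k, Cl = dose/AUC0–inf.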

[4] = assay type: in vivo, rhesus monkeys (Macaca mulatta)
Method in brief: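 Three adult male rhesus monkeys with an implanted fourth-ventricular CSF catheter/reservoir, sedated with ketamine (10 mg/kg IM), then given a single 7 mg/kg oral dose by nasogastric tube. CSF (0.3 ml) sampled at 0–10, 24 and 48 h, then in a repeat study on days 0–64. Total drug by HPLC/MS/MS (LLOQ 0.1 ng/ml). Non-compartmental analysis: observed Cmax; trapezoidal AUC0–inf; t1/2 = 0.693/terminal rate constant; penetration = CSF/plasma AUC0–inf.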

[5] = cited from earlier work
[6] = system: glioma cell lines; conditions: cited from earlier work
[7] = system: U251 xenografts injected into the hind limb; conditions: cited from earlier work
[8] = adult patients with solid tumors, cited from earlier work
[9] = CSF, individual NHP, single oral dose 7 mg/kg, 7 mg/kg

## CCCCCCCCCCCCCCCCCCOP(=O)([O-])OC1CC[N+](C)(C)CC1 [Perifosine]
[1]
  activity in mouse model of pontine glioma: absent activity; also recorded: lacked activity; also recorded: no activity was observed
[2]
  IC.50: .09 to 9.2 µg/mL
[3]; individual NHP, 7 mg/kg
  Cl: 77.6 mL/h and 36.5 mL/h and 63.3 mL/h
[3]; mean (range) of 3 NHP
  Cl: 59.1 mL/h
[3]; plasma terminal half-life, individual NHP, 7 mg/kg
  T 1/2: 193 h and 170 h
[3]; plasma, individual NHP, T = 0 to infinity, 7 mg/kg
  AUC: 2139 µg·h/mL and 1137 µg·h/mL
[3]; plasma, individual NHP, sampling to 64 days, 7 mg/kg
  Cmax: 8800 ng/mL and 5300 ng/mL
[3]; plasma
  time plasma concentrations remained >1 µM: > 28 days
[4]; CSF terminal half-life, individual NHP, single oral dose 7 mg/kg, 7 mg/kg
  t 1/2: 146 h and 277 h and 350 h
[4]; [9]
  Cmax: 1.85 ng/mL and 4.39 ng/mL and 4.57 ng/mL
  Tmax: 63.6 h and 235.3 h and 235.4 h
[4]; CSF, individual NHP, single oral dose 7 mg/kg, T = 0 to infinity, 7 mg/kg
  AUC: 1.031 µg·h/mL and 3.44 µg·h/mL and 2.89 µg·h/mL
[4]; CSF, mean of 3 NHP, single oral dose 7 mg/kg, molar equivalent
  maximum measured CSF concentration: 7.8 nM
[4]; CSF, median (range) of 3 NHP, single oral dose 7 mg/kg
  CSF AUC: 6358 (2266–7568) nM/h
[4]; CSF, oral 7.0 mg/kg, collection up to 48 h, 7 mg/kg
  Cmax in the CSF in initial experiments: had not been reached by 48 h; also recorded: has not been reached by 48 h
[4]; CSF, single oral dose 7 mg/kg, 7 mg/kg
  time to maximum CSF concentration: > 7 days and 7 days
[4]; male, rhesus monkey, CSF, po, 7 mg/kg
  Kp: 0.0016
[4]; mean of 3 NHP, single oral dose 7 mg/kg
  AUCCSF:AUCPl (ratio of CSF to plasma exposure): .0016
[4]; plasma and CSF, after a single oral dose
  time levels were measurable in both plasma and CSF: > 2 months
[4]; single oral dose 7 mg/kg
  CSF concentrations relative to plasma concentrations (fold less): 1000 fold
[5]
  tolerability in early phase clinical trials: relatively well tolerated
[5]; renal cell carcinoma, sarcoma and Waldenstroms macroglobulinemia, Phase I and Phase II
  single-agent responses in patients: single-agent objective responses have been reported
[6]
  activity in vitro against glioma cell lines: demonstrated activity
[7]
  activity in vivo in mice bearing U251 xenografts: demonstrated activity
[8]; 50–350 mg/day orally for 3 weeks
  terminal half-life in humans: 105 h
[8]; oral dose
  plasma half-lives: 80 to 116 h
  time of peak plasma concentrations: 8 to 24 h
